Measurements as given in ChEMBL document CHEMBL5107939, “Optimization of brain-penetrant picolinamide derived leucine-rich repeat kinase 2 (LRRK2) inhibitors” (RSC Med Chem, 2021).

Key:
[1] = molecular target: T1, Leucine-rich repeat serine/threonine-protein kinase 2 (Homo sapiens, UniProt Q5S007, G2019S); assay: Inhibition of recombinant human GST20 tagged truncated LRRK2 G2019S mutant assessed as substrate phosphorylation preincubated for 15 mins followed by substrate addition and measured after 90 mins using fluorescein-labeled LRRK2tide as substrate in presence of ATP by TR-FRET based Lanthascreen kinase activity assay
T1 sequence (Q5S007 whole entry G2019S, the tested form may be a part): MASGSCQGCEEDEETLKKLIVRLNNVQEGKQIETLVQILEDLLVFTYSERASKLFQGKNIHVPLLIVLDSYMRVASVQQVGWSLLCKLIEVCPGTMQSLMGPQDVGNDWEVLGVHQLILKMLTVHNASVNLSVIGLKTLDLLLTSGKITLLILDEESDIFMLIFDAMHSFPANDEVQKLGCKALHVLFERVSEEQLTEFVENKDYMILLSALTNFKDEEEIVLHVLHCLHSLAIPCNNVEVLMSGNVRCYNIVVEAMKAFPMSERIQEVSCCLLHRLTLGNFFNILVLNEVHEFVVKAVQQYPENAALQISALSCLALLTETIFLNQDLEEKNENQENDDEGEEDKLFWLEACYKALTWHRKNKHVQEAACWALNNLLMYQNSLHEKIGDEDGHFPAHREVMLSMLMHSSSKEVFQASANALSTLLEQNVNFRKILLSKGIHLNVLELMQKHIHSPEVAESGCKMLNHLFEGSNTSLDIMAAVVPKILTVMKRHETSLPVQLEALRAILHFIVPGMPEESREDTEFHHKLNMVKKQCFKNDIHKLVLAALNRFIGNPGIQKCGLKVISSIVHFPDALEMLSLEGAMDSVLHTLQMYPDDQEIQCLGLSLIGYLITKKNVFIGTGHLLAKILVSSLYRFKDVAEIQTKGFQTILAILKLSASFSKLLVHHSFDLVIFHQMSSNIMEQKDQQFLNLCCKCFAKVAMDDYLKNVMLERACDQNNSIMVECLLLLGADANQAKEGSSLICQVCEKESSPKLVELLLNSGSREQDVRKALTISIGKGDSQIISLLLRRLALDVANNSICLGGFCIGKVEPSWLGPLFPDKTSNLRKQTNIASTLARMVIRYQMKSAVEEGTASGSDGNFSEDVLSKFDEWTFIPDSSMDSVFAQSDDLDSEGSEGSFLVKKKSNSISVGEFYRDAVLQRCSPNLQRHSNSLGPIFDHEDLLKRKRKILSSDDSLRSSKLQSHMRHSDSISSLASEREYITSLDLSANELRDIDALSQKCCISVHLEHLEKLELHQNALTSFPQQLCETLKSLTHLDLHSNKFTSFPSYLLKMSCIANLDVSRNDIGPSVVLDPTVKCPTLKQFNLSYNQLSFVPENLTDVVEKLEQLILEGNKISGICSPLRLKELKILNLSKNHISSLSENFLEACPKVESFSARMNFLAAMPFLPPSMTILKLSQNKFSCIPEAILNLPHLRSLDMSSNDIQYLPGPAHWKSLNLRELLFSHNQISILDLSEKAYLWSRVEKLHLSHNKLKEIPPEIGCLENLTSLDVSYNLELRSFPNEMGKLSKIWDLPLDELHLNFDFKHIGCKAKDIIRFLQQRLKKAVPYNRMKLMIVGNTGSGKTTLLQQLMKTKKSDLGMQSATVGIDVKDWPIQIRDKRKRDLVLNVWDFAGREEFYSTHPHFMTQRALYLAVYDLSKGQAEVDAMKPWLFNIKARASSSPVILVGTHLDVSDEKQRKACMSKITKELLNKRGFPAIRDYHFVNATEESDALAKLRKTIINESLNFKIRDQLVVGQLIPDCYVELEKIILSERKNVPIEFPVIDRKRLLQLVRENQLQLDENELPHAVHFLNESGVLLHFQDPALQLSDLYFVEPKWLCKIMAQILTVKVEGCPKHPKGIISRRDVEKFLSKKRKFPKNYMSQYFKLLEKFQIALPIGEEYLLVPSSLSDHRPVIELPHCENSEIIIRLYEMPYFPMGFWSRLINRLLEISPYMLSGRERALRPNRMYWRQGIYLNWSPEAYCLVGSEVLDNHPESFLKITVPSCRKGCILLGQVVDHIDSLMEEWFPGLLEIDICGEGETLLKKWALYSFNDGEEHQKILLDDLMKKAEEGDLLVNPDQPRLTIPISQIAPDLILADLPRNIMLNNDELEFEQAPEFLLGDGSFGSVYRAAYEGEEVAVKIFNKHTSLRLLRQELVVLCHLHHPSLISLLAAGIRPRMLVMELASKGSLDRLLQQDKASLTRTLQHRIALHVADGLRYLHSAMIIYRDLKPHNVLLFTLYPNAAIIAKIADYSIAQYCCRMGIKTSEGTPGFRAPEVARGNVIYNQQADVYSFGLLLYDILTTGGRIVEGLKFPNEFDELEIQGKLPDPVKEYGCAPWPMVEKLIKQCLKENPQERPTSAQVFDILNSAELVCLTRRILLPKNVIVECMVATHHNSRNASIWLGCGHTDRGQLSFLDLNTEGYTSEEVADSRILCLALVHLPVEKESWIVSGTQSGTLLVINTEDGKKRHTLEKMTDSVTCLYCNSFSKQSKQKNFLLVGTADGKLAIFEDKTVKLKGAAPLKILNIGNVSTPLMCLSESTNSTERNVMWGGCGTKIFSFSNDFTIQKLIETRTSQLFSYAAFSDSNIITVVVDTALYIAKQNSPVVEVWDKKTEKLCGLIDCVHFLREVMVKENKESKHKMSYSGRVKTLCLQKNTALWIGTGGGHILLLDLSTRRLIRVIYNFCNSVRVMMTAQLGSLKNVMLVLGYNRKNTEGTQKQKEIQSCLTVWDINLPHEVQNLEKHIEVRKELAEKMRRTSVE
In short: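 Enzyme 1.25 nM in 50 mM Tris pH 8.5, 10 mM MgCl2, 0.01% Brij-35, 1 mM EGTA, 2 mM DTT, 0.05 mM orthovanadate. Compound (top 9.99 µM in DMSO, ten-point serial dilution) preincubated 15 min at RT. […] Stopped with EDTA plus 2 nM Tb anti-pERM, 1 h RT. 520/495 nm ratio read. IC50 from 4-parameter logistic fit, mean of several runs.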

[2] = molecular target: T1, Leucine-rich repeat serine/threonine-protein kinase 2; assay: Inhibition of human LRRK2 G2019S mutant expressed in human SH-SY5Y cells assessed as inhibition of tetracycline induced LRRK2 phosphorylation at Ser935 residue incubated for 90 mins by MSD assay; format: cell-based
In short: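 SH-SY5Y neuroblastoma cells carrying LRRK2 G2019S, grown in DMEM/F-12 with GlutaMax, 10% Tet-free FBS, nonessential amino acids and pen-strep at 37 °C, 5% CO2. Expression induced with Tet (2 µg/ml) 48-72 h before treatment. Compound exposure 90 min. Lysates captured on anti-LRRK2-coated MSD plates, probed for pSer935 or total LRRK2 with Sulfo-Tag read-out. IC50 from standard 4P fit of % inhibition.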

[3] = molecular target: Dual specificity protein kinase CLK2 (Homo sapiens, UniProt P49760); assay: Inhibition of CLK2 (unknown origin) assessed as substrate phosphorylation using coumarin and fluorescein-labeled peptide as substrate incubated for 1 hr by Z'-LYTE kinase assay
Sequence of Dual specificity protein kinase CLK2 (P49760 whole entry): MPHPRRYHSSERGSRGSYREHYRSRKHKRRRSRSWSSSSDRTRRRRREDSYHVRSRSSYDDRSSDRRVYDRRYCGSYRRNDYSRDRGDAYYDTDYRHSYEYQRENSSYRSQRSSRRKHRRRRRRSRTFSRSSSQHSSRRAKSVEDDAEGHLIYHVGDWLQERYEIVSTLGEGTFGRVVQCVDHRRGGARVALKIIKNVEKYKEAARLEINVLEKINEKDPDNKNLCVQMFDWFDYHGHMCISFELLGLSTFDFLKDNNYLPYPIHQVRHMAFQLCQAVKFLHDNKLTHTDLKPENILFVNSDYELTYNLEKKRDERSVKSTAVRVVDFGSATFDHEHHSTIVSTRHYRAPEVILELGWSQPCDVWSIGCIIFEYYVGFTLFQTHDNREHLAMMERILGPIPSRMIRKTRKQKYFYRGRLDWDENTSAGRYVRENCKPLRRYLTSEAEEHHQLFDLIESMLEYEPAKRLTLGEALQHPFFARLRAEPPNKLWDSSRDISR
In short: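 CLK2 Z'-LYTE coupled-enzyme kit format, 10-point titration from DMSO; enzyme, substrate and compound reacted 1 h at ambient temperature; after development solution, read at excitation 400 nm; activity from coumarin 445 nm/fluorescein 520 nm emission ratio.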

[4] = species on record: Homo sapiens; assay: Selectivity ratio, ratio of IC50 for inhibition of CLK2 (unknown origin) to IC50 for inhibition of recombinant human GST20 tagged truncated LRRK2 G2019S mutant
[5] = Plasma clearance in po dosed CD rat measured after 120 mins by LC-MS/MS analysis; format: ADME, organism-based
[6] = MRT in po dosed CD rat measured after 120 mins by LC-MS/MS analysis; format: ADME, organism-based; conditions: in vivo
[7] = Intrinsic clearance in po dosed CD rat measured after 120 mins by LC-MS/MS analysis; format: ADME, organism-based; conditions: in vivo, 2 h
[8] = Mutagenicity in Salmonella typhimurium TA100 at 30 to 5000 ug in presence of S9 metabolic activation system for 48 hrs by ames test; format: toxicity, Salmonella enterica subsp. enterica serovar Typhimurium; conditions: dose 30-5000 µg
In short: (§1)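 Plate incorporation Ames test with S9 from phenobarbital/beta-naphthoflavone-induced male Wistar Han rat liver; 30, 100, 300, 1000, 3000, 5000 µg/plate; triplicate minimal glucose agar plates with trace histidine; 48 h at 37 °C; positive if 2-fold revertant increase over vehicle with dose relation.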

[9] = Mutagenicity in Salmonella typhimurium TA1535 at 30 to 5000 ug in presence of S9 metabolic activation system for 48 hrs by ames test; format: toxicity, Salmonella enterica subsp. enterica serovar Typhimurium; conditions: in vitro, dose 30-5000 µg; in short: as §1
[10] = Mutagenicity in Salmonella typhimurium TA98 at 30 to 5000 ug in presence of S9 metabolic activation system for 48 hrs by ames test; format: toxicity, Salmonella enterica subsp. enterica serovar Typhimurium; conditions: dose 30-5000 µg; in short: as §1
[11] = molecular target: Sodium channel protein type 5 subunit alpha (Homo sapiens, UniProt Q14524); assay: Inhibition of human NaV1.5 expressed in HEK293 by PatchXpress automated patch clamp assay; format: cell-based
Sequence of Sodium channel protein type 5 subunit alpha (Q14524 whole entry): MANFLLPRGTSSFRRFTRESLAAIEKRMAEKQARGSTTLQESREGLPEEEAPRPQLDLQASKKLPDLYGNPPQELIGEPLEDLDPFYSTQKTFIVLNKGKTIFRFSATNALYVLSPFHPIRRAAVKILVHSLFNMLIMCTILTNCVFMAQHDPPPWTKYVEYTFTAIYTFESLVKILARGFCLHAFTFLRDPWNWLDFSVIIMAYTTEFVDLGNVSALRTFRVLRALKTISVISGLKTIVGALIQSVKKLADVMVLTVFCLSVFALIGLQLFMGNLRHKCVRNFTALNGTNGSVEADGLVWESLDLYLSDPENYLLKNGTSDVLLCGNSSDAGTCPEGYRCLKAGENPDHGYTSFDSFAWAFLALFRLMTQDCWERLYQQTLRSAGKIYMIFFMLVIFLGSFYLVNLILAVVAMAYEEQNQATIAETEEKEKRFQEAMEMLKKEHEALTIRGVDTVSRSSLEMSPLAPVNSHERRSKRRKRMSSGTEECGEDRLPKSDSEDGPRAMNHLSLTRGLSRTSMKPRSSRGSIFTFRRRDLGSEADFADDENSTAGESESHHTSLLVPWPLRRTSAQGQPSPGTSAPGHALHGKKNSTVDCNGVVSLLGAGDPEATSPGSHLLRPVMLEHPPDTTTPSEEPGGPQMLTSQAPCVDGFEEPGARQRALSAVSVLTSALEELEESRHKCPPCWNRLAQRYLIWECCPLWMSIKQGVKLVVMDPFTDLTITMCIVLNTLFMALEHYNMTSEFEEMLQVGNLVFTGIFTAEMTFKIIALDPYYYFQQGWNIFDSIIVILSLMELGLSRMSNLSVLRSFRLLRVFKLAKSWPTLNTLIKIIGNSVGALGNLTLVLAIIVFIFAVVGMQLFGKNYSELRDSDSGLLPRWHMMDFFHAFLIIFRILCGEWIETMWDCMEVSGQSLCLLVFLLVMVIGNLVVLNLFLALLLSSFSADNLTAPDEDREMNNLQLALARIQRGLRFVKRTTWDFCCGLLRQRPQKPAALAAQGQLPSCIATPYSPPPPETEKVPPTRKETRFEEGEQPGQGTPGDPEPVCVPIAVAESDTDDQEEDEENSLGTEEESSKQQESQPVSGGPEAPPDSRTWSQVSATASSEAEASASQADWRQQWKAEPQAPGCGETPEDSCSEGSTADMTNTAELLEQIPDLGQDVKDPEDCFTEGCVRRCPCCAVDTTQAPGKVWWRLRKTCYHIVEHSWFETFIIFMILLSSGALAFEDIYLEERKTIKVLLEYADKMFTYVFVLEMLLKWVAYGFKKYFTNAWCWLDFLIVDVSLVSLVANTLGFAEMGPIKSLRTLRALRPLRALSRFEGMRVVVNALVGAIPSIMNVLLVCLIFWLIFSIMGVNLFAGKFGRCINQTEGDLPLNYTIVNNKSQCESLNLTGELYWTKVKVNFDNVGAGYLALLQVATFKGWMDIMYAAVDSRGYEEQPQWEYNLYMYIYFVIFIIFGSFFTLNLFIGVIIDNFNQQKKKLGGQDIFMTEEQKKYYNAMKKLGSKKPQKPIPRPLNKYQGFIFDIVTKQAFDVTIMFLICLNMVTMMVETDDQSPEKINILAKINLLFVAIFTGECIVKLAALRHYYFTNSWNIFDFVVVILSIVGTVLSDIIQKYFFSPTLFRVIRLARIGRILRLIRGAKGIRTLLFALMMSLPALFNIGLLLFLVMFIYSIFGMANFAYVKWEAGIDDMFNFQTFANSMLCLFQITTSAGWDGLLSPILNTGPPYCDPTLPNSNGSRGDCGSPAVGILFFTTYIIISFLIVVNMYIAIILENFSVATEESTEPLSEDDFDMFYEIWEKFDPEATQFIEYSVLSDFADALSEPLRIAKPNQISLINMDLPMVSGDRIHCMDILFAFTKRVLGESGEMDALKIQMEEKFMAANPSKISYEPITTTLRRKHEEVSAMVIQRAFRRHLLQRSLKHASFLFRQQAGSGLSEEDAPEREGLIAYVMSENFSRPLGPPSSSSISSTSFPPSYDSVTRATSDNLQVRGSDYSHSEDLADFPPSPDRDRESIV

[12] = In vivo inhibition of LRRK2 in CD rat assessed as reduction in serine 935 phosphorylated LRRK2 in striatum at 10 mg/kg, po and measured after 2 hrs by MSD immunoassay; format: functional
In short: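 Male CD rats (125-150 g) dosed orally with compound suspended in 10% Tween 80 (5 mL/kg) or vehicle, euthanized by CO2 2 h later; striatum dissected, frozen on dry ice; pSer935 LRRK2 measured by MSD immunoassay as pSer935/total LRRK2 ratio, mean ± S.E.M.; one-way ANOVA with Dunnett's post hoc test.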

[13] = Intrinsic clearance in po dosed Beagle dog and measured upto 24 hrs by LC-MS/MS analysis; format: ADME, organism-based, Canis lupus familiaris; conditions: in vivo
[14] = MRT in po dosed Beagle dog and measured upto 24 hrs by LC-MS/MS analysis; format: ADME, organism-based, Canis lupus familiaris; conditions: in vivo
[15] = Plasma clearance in po dosed Beagle dog and measured upto 24 hrs by LC-MS/MS analysis; format: ADME, organism-based, Canis lupus familiaris
[16] = test system: P-gp (rat Mdr1a); assay: Substrate activity at P-gp (unknown origin) expressed in LLC-PK1 cells transfected with rat Mdr1a assessed as efflux ratio of apparent permeability across basolateral to apical side to apparent permeability across apical to basolateral side at 1 uM incubated for 3 hrs by LC-MSMS analysis; format: ADME, cell-based, Sus scrofa; conditions: pig
[17] = Brain to plasma permeability coefficient, Kp in CD rat plasma assessed as unbound fraction at 3 to 100 mg/kg, po and measured after 2 hrs by LC/MS/MS analysis; format: ADME, organism-based; conditions: in vivo, dose 3-100 mg/kg
[18] = test system: P-gp (rat Mdr1a); assay: Substrate activity at P-gp (unknown origin) expressed in LLC-PK1 cells transfected with rat Mdr1a assessed as apparent permeability at 1 uM incubated for 3 hrs by LC-MSMS analysis; format: ADME, cell-based, Sus scrofa; conditions: pig

Row | SMILES | IC50 [1] [nM] | IC50 [2] [nM] | IC50 [3] [nM] | Ratio IC50 [4] | further results
1 | C[C@@H]1[C@H](O)CCN1c1cc(NC(=O)c2cccc(-c3cnn(C)c3)n2)c(C(F)(F)F)cn1 | 5 | 3 | 86 | – | –
2 | COC1CN(c2cc(NC(=O)c3cccc(-c4cnn(C)c4)n3)c(C(F)(F)F)cn2)C1 | 28 | 2.8 | 67 | 2.4 | –
3 | CC(C)(O)[C@@H]1CCN(c2cnc(C(F)(F)F)c(NC(=O)c3cccc(-c4cnn(CC5CC5)c4)n3)c2)C1 | 8.6 | 0.4 | 23 | 3 | CL/F [5]: 38 mL/min/kg; MRT [6]: 2.9 h; CL [7]: 78464 mL/min/kg
4 | Cn1cc(-c2nc(C(=O)Nc3cnn(C4CCC4)c3)cs2)cn1 | – | 271 | 119 | 8.5 | –
5 | Cc1cnc(N2C[C@@H](C)O[C@@H](C)C2)cc1NC(=O)c1cccc(-c2cnn(C)c2)n1 | 9 | 24 | 124 | 14 | –
6 | Cn1cc(-c2cccc(C(=O)Nc3cnn(C4CCC4)c3)n2)cn1 | 53 | 905 | 5960 | 112 | –
7 | CC(C)(O)[C@@H]1CCN(c2cnc(C(F)(F)F)c(N)c2)C1 | – | – | – | – | Activity [8]: Non-Toxic; Activity [9]: Non-Toxic; Activity [10]: Non-Toxic
8 | Cn1cc(-c2cccc(C(=O)Nc3cc(N4CC(O)C4)ncc3C(F)(F)F)n2)cn1 | 4.8 | 7.5 | 64 | 13 | –
9 | CC(C)(O)[C@@H]1CCN(c2cnc(C(F)(F)F)c(NC(=O)c3cccc(-c4cnn(C5CCC5)c4)n3)c2)C1 | 19 | 1.3 | 91 | 5 | CL/F [5]: 31.4 mL/min/kg; MRT [6]: 2.1 h
10 | CC(C)(O)[C@@H]1CCN(c2cc(N)c(C(F)(F)F)cn2)C1 | – | – | – | – | Activity [8]: Toxic; Activity [9]: Toxic; Activity [10]: Toxic
11 | Cn1cc(-c2cccc(C(=O)Nc3cc(N4CC5(C(C)(C)O)CC4C5)ncc3C(F)(F)F)n2)cn1 | 9 | 2 | 9.6 | – | –
12 | Cc1nc(NC(=O)c2cccc(-c3cnn(C)c3)n2)cc(N2CC[C@@H](C(C)(C)O)C2)n1 | 4 | 42 | 255 | – | –
13 | C[C@@H]1CN(c2cc(NC(=O)c3cccc(-c4cnn(C)c4)n3)c(C(F)(F)F)cn2)C[C@H](C)O1 | 4 | 1.5 | 21 | 5 | –
14 | CCn1cc(-c2cccc(C(=O)Nc3cc(N4CC[C@@H](C(C)(C)O)C4)cnc3C(F)(F)F)n2)cn1 | 40 | 7 | 30 | – | –
15 | CC(C)(O)[C@@H]1CCN(c2cnc(C(F)(F)F)c(NC(=O)c3cccc(-c4cnn(CC5(C(F)(F)F)CC5)c4)n3)c2)C1 | 8 | 0.3 | 470 | 59 | CL/F [5]: 87 mL/min/kg; MRT [6]: 1.2 h
16 | Cn1cc(-c2cccc(C(=O)Nc3cnn(C4CCC4)c3)c2F)cn1 | 70 | 1650 | 716 | 10 | –
17 | CC(C)(O)[C@@H]1CCN(c2cnc(C(F)(F)F)c(NC(=O)c3cccc(-c4cnn(CC(F)(F)F)c4)n3)c2)C1 | 10 | 0.7 | 442 | 42 | CL/F [5]: 42 mL/min/kg; MRT [6]: 1.7 h; CL [7]: 2780 mL/min/kg; IC50 [11]: 30 µM
18 | C[C@@H]1[C@@H](O)CN1c1cc(NC(=O)c2cccc(-c3cnn(C)c3)n2)c(C(F)(F)F)cn1 | 2 | 2 | 12 | – | –
19 | Cc1nc(N)cc(N2CC[C@@H](C(C)(C)O)C2)n1 | – | – | – | – | Activity [8]: Non-Toxic; Activity [9]: Non-Toxic; Activity [10]: Non-Toxic
20 | Cn1cc(-c2nccc(C(=O)Nc3cnn(C4CCC4)c3)n2)cn1 | – | 953 | 17200 | 505 | –
21 | C[C@@H]1CN(c2cc(-c3n[nH]c4ccc(OC5(C)CC5)cc34)ncn2)C[C@H](C)O1 [MLi-2] | – | – | – | – | inhibition in vivo at 10 mg/kg [12]: 72%
22 | Cn1cc(-c2cccc(C(=O)Nc3cc(N4CC[C@@H](C(C)(C)O)C4)cnc3C(F)(F)F)n2)cn1 | 17 | 21 | 62 | 4 | CL/F [5]: 6.7 mL/min/kg; MRT [6]: 4.9 h; CL [13]: 1029 mL/min/kg; MRT [14]: 9.4 h; CL [7]: 271 mL/min/kg; CL/F [15]: 4.8 mL/min/kg; efflux ratio at 3 h, 1 µM [16]: 0.94; Kp [17]: 0.4; Papp at 3 h, 1 µM [18]: 29 ×10⁻⁶ cm/s
23 | C[C@H]1CN(c2cc(NC(=O)c3cccc(-c4cnn(C)c4)n3)c(C(F)(F)F)cn2)CCN1C1COC1 | 1.5 | – | 8 | 5 | CL/F [5]: 2.7 mL/min/kg; MRT [6]: 2.2 h; CL [7]: 4081 mL/min/kg
